Test results published in ChEMBL document CHEMBL3853331, “Preparation, Antiepileptic Activity, and Cardiovascular Safety of Dihydropyrazoles as Brain-Penetrant T-Type Calcium Channel Blockers” (J Med Chem, 2016).
pIC50: −log10 of the molar value.

Tests used:
[1] = target: Voltage-dependent L-type calcium channel subunit alpha-1C (Homo sapiens, UniProt Q13936); test: Inhibition of recombinant […] calcium channel Cav1.2 (unknown origin) expressed in HEK293 cells assessed as inhibition of Kcl-induced calcium influx preincubated for 3 mins prior CaCl2 addition by Fluo-4-AM dye-based FLIPR assay; format: cell-based
How it was run: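 HEK293 cells stably expressing the channel, seeded overnight and loaded 1 h at 37°C with 3 µM Fluo-4-AM. Compounds given as a 3-fold dilution series from 10 µM to 0.05 nM and incubated 3 min. For T-type channels, dilutions in TEAC buffer and stimulation with 10 mM final CaCl2. For Cav1.2, dilutions in assay buffer and stimulation with 20 mM final KCl. IC50 from area under the fluorescence trace against vehicle; mean of at least two experiments.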

MDR1 [2] = test: Apparent permeability across basolateral to apical side in MDCK cells expressing MDR1 (unknown origin) at 1 uM; format: ADME, cell-based, Canis lupus familiaris; settings: dog
How it was run: (§1)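 MDR1-transfected MDCK cell monolayers. Compound tested at 1 µM. Apparent permeability measured in both directions, apical to basolateral and basolateral to apical. Efflux ratio taken from the two directional permeabilities.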

MDR1 [3] = test: Efflux ratio of permeability in MDCK cells expressing MDR1 (unknown origin); format: ADME, cell-based, Canis lupus familiaris; settings: dog; how it was run: as §1
[4] = target: T1, Voltage-dependent T-type calcium channel subunit alpha-1H (Homo sapiens, UniProt O95180); test: Inhibition of human T-type calcium channel Cav3.2 expressed in CHO cells assessed as inhibition of calcium tail current at -60 mV holding potential measured after 150 secs by QPatch assay; format: cell-based
How it was run: (§2)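 CHO cells stably expressing human Cav3.1, Cav3.2 or Cav3.3, automated QPatch recording. 3-ms depolarization to +20 mV from a holding potential of -90 or -60 mV. Ca2+ tail current measured at -60 mV. Cs-glutamate internal and TEA-Cl external solution with 5 mM Ca2+. Effect read 150 s after application.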

[5] = target: T1, Voltage-dependent T-type calcium channel subunit alpha-1H; test: Inhibition of human T-type calcium channel Cav3.2 expressed in CHO cells assessed as inhibition of calcium tail current at -90 mV holding potential measured after 150 secs by QPatch assay; format: cell-based; how it was run: as §2
[6] = target: Voltage-dependent T-type calcium channel subunit alpha-1I (Homo sapiens, UniProt Q9P0X4); test: Inhibition of human T-type calcium channel Cav3.3 expressed in CHO cells assessed as inhibition of calcium tail current at -90 mV holding potential measured after 150 secs by QPatch assay; format: cell-based; how it was run: as §2
Rattus norvegicus [7] = species on record: Rattus norvegicus; test: Inhibition of Wistar rat brain neuronal sodium channel assessed as reduction in peak inward current at 10 uM measured during first peak
How it was run: (§3)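 Cortical neurons from E18 Wistar rat embryos, cultured 9-15 days, recorded by manual patch clamp from a holding potential of -80 mV. K+ currents: one 50-ms step to 0 mV, fast as peak outward and slow as end-of-pulse current. Na+ currents: train of fifteen 10-ms steps to 0 mV, peak inward current read at the first and last pulses. Effects read at least 180 s after application.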

Rattus norvegicus [8] = species on record: Rattus norvegicus; test: Inhibition of Wistar rat brain neuronal sodium channel assessed as peak inward current at 10 uM measured during last peak; how it was run: as §3
Cytochrome P450 3A4 [9] = target: T2, Cytochrome P450 3A4 (Homo sapiens, UniProt P08684); test: Inhibition of CYP3A4 (unknown origin) using midazolam as substrate; format: ADME
Cytochrome P450 3A4 [10] = target: T2, Cytochrome P450 3A4; test: Inhibition of CYP3A4 (unknown origin) using testosterone as substrate; format: ADME
Cytochrome P450 2C9 = Cytochrome P450 2C9 (Homo sapiens, UniProt P11712); test: Inhibition of CYP2C9 (unknown origin); format: ADME
[11] = Metabolic stability in mouse microsomes measured per mg protein; format: ADME, Microsome
[12] = Fraction unbound in human plasma; format: ADME, cell-free
[13] = Clearance in Wistar rat plasma at 0.2 mg/kg, iv administered 2 hrs after aminobenzotriazol-treatment; format: ADME, organism-based
How it was run: (§4)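 Male Wistar rats dosed iv at 0.2 mg/kg or po at 2 mg/kg. In the inhibited arm, the broad CYP inhibitor aminobenzotriazol was given orally 2 h before dosing. Clearance, Vss and half-life derived from plasma concentrations after the iv dose; Cmax and Tmax from the po dose.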

[14] = Volume of distribution at steady state in Wistar rat plasma at 0.2 mg/kg, iv; format: ADME, organism-based; settings: read-out: Vdss
[15] = Cmax in Wistar rat plasma at 2 mg/kg, po; format: ADME, organism-based; design: dose 2 mg/kg, route oral; how it was run: as §4
[16] = Cmax in Wistar rat plasma at 2 mg/kg, po administered 2 hrs after aminobenzotriazol-treatment; format: ADME, organism-based; design: dose 2 mg/kg, route oral; how it was run: as §4
[17] = Tmax in Wistar rat plasma at 2 mg/kg, po; format: ADME, organism-based
[18] = Tmax in Beagle dog plasma at 10 mg/kg, po; format: ADME, organism-based, Canis lupus familiaris
[19] = Oral bioavailability in Wistar rat plasma at 2 mg/kg; format: ADME, organism-based
[20] = Plasma concentration in Wistar rat at 30 mg/kg, po measured after 1 hr; format: ADME, organism-based
[21] = Drug uptake in Wistar rat brain at 100 mg/kg, po measured after 1 hr; format: ADME, organism-based; settings: read-out: Drug uptake
How it was run: (§5)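 Male Wistar rats given oral doses of 10, 30 or 100 mg/kg. Plasma, brain and CSF collected at 1 h, and at 3 h for the 10 mg/kg dose; compound concentrations measured in each.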

[22] = Drug uptake in Wistar rat brain at 10 mg/kg, po measured after 3 hrs; format: ADME, organism-based; settings: read-out: Drug uptake; how it was run: as §5
[23] = Drug uptake in Wistar rat CSF at 100 mg/kg, po measured after 1 hr; format: ADME, organism-based, Cerebrospinal fluid; settings: read-out: Drug uptake; how it was run: as §5
[24] = Drug uptake in Wistar rat CSF at 30 mg/kg, po measured after 1 hr; format: ADME, organism-based, Cerebrospinal fluid; settings: read-out: Drug uptake; how it was run: as §5
[25] = Drug uptake in Wistar rat CSF at 10 mg/kg, po measured after 1 hr; format: ADME, organism-based, Cerebrospinal fluid; settings: read-out: Drug uptake; how it was run: as §5
[26] = Fraction unbound in Wistar rat microsomes; format: ADME, Microsome
[27] = Intrinsic clearance in rat hepatocytes; format: ADME, cell-based, Hepatocyte
Rattus norvegicus [28] = test: Cardiovascular toxicity in spontaneously hypertensive rat assessed as decrease in mean […] pressure at 100 mg/kg, po by telemetry method; format: organism-based; settings: in vivo
How it was run: (§6)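 Conscious, freely moving male spontaneously hypertensive rats with telemetry recording MAP, HR and ECG. Single oral dose (5 ml/kg) given as a suspension in 0.5% w/v methylcellulose in water, in the morning during the sleep phase. Vehicle controls run in parallel, n = 8 per group.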

Rattus norvegicus [29] = test: Cardiovascular toxicity in spontaneously hypertensive rat assessed as reduction in heart rate at 100 mg/kg, po within 6 hrs post dose; format: organism-based; settings: in vivo; how it was run: as §6
Rattus norvegicus [30] = test: Cardiotoxicity in rat assessed as QT prolongation at 100 mg/kg by electrophysiology method; format: toxicity, organism-based; settings: in vivo; how it was run: as §6
Rattus norvegicus [31] = test: Cardiovascular toxicity in spontaneously hypertensive rat assessed as induction of AV block type 2 at 100 mg/kg, po by telemetry method; format: organism-based; settings: in vivo; how it was run: as §6
Rattus norvegicus [32] = test: Anticonvulsant activity in WAG/Rij rat model of generalized nonconvulsive absence-like epilepsy assessed as decrease in duration of spontaneous seizures at 100 mg/kg, po administered as single dose at beginning of nocturnal active phase measured over 4 hrs by radiotelometry relative to vehicle control
Rattus norvegicus [33] = test: Anticonvulsant activity in WAG/Rij rat model of generalized nonconvulsive absence-like epilepsy assessed as decrease in total duration of spontaneous seizures at 100 mg/kg, po administered as single dose at beginning of nocturnal active phase measured over 12 hrs by radiotelometry relative to vehicle control

T1 sequence (O95180 whole entry): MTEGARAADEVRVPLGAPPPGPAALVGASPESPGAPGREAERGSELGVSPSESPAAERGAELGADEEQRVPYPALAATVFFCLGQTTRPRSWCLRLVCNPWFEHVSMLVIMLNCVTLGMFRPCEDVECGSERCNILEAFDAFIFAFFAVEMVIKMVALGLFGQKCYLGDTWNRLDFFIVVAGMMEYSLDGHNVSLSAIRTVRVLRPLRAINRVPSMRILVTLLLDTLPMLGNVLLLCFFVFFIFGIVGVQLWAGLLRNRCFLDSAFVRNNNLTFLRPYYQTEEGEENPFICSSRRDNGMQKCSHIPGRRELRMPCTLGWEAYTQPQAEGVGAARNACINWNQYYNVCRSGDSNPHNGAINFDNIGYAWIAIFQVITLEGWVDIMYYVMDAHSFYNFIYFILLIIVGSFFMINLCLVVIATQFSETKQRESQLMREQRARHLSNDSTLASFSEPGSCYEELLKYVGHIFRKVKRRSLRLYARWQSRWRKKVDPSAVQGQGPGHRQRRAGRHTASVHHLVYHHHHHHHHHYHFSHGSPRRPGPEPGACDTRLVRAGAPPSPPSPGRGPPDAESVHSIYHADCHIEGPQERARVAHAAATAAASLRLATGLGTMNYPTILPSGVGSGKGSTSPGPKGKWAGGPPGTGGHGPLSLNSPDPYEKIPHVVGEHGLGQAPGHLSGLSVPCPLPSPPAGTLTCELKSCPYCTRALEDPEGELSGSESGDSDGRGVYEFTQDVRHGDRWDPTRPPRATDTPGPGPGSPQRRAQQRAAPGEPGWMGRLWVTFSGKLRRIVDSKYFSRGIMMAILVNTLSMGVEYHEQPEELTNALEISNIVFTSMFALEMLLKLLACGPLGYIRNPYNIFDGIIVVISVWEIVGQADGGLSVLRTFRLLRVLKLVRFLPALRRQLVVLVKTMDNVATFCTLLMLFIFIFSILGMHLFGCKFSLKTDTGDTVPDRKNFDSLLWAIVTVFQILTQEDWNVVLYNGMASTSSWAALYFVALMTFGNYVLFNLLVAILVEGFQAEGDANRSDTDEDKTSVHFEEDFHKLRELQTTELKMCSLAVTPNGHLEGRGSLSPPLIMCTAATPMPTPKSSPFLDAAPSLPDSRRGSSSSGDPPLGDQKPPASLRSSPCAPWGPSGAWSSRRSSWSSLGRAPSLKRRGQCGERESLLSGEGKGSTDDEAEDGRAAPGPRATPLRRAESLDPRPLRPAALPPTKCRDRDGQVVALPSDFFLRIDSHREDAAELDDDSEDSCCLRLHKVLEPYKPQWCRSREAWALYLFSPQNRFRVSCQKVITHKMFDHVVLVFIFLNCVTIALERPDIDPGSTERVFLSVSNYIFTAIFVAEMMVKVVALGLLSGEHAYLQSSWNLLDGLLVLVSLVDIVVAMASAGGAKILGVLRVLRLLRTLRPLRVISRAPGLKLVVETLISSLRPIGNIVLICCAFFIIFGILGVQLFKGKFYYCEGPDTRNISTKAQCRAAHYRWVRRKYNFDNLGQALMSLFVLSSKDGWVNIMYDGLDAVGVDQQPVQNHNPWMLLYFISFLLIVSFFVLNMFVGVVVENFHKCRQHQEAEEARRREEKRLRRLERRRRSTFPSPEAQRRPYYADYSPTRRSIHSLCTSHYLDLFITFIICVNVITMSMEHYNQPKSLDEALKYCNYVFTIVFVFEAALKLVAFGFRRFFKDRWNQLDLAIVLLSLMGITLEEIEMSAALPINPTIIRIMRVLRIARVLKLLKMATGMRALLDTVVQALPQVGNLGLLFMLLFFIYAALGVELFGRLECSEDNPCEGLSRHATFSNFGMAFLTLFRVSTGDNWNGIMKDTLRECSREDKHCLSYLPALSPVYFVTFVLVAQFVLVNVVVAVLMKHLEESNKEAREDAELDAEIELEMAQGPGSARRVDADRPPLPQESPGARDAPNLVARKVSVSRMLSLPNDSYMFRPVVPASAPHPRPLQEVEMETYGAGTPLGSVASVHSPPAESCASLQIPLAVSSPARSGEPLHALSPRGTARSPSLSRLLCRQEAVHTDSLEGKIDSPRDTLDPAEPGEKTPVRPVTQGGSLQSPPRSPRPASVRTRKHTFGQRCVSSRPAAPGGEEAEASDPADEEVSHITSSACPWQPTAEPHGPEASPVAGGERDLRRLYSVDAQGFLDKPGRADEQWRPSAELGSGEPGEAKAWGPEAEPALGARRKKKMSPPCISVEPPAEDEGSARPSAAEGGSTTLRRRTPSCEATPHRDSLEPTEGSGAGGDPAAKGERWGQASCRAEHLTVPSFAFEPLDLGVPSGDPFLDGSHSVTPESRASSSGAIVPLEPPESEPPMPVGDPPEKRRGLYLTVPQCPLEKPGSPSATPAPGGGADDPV
T2 sequence (P08684 whole entry): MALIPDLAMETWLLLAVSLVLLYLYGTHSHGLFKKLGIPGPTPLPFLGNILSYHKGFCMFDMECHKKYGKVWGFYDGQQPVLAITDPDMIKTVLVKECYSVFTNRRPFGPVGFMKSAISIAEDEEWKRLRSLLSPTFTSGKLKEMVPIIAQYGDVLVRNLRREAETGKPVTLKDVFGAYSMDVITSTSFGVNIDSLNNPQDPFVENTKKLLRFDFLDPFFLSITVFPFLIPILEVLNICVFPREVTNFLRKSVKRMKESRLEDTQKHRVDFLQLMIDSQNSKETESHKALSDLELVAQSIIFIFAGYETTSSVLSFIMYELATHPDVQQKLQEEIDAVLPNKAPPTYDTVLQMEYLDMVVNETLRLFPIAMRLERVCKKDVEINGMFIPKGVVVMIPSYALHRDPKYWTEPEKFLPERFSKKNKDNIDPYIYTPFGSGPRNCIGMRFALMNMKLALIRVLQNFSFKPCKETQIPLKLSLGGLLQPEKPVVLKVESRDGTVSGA
Chain of Voltage-dependent L-type calcium channel subunit alpha-1C (Q13936 whole entry): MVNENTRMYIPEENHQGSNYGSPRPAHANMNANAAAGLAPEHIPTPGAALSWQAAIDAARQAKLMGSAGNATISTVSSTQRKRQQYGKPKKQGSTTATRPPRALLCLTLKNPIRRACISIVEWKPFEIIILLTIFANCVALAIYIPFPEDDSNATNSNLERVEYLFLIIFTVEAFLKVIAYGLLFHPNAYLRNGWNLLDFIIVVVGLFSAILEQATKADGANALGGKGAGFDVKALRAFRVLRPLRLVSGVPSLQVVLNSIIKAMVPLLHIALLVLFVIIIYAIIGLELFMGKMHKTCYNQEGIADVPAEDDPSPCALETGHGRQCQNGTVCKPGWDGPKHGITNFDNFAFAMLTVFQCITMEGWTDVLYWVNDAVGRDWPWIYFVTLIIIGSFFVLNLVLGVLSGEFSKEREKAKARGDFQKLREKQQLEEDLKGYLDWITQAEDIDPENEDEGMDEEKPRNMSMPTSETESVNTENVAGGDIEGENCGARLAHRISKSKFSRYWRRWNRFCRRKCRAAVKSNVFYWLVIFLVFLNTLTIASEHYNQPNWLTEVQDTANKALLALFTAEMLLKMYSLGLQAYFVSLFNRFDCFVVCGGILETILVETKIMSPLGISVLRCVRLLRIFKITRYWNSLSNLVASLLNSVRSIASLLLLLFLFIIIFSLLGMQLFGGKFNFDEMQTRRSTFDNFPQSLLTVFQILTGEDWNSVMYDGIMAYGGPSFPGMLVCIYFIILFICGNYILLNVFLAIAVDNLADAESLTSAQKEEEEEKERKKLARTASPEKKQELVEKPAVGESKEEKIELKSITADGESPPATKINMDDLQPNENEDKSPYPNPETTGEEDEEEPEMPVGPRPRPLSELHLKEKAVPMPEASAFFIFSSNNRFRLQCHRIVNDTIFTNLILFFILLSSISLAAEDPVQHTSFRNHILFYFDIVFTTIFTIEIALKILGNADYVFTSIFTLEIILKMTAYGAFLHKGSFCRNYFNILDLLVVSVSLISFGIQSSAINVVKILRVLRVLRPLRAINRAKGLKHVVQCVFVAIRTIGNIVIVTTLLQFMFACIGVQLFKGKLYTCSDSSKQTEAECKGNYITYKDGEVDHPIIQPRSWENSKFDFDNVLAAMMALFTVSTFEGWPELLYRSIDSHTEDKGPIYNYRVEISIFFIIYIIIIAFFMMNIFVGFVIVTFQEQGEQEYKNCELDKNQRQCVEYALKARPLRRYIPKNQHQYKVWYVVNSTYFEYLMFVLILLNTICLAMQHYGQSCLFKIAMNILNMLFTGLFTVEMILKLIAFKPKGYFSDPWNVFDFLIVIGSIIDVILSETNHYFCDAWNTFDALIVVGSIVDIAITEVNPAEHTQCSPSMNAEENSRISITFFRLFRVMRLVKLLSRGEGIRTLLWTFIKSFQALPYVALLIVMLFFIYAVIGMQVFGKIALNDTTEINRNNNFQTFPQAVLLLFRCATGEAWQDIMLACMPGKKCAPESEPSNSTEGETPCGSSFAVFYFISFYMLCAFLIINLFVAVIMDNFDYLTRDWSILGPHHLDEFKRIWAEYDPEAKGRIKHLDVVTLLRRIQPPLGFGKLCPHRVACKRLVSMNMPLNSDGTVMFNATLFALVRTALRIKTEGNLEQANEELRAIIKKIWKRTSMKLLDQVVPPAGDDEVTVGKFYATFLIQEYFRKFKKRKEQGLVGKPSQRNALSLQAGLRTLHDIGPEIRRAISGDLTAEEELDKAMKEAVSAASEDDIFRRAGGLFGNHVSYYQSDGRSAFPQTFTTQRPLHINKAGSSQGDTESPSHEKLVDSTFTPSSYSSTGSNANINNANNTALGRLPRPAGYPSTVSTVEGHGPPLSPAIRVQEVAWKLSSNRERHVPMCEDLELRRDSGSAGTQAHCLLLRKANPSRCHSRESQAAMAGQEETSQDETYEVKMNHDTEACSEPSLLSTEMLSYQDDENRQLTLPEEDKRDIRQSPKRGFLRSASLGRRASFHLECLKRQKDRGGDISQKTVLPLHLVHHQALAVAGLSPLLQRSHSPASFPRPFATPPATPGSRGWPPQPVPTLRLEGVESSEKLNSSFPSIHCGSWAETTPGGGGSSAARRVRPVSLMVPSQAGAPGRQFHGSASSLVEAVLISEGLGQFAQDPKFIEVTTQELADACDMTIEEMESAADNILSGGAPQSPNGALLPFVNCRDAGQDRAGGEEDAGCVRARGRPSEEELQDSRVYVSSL

Papp B→A at 1 µM (MDR1 [2]): 44 ×10⁻⁶ cm/s | efflux ratio (MDR1 [3]): 1 | pIC50 [4]: 6.66 | pIC50 [5]: 5.77 | pIC50 [6]: 5.15 | inhibition (Rattus norvegicus [7]): 15% | inhibition (Rattus norvegicus [8]): 26% | pIC50 (Cytochrome P450 3A4 [9]): 4.74 | pIC50 (Cytochrome P450 3A4 [10]): 5.74 | pIC50 (Cytochrome P450 2C9): 5.74 | microsomal CLint [11]: 37 µL/min/mg | fraction unbound [12]: 0.02 | clearance [13]: 1.6 mL/min/kg | Vd [14]: 23 L/kg | Cmax [15]: 27 nM | Cmax [16]: 150 nM | Tmax [17]: 15 min | Tmax [18]: 45 min | bioavailability [19]: 4% | concentration at 1 h [20]: 630 nM | concentration at 1 h [21]: 4.27 µM | concentration at 3 h [22]: 1150 nM | concentration at 1 h [23]: 61 nM | concentration at 1 h [24]: 47 nM | concentration at 1 h [25]: 19 nM | fraction unbound [26]: 0.5 | CLH [27]: 5.7 µL/min
Structure (SMILES): O=C(Nc1ccc(F)cc1)N1N=C(c2ccncc2)CC1c1ccc(F)cc1 (centres undefined)
pIC50 [1]: 5.19 | Activity (Rattus norvegicus [28]): 12 mmHg | Activity (Rattus norvegicus [29]): Non-Toxic | Activity (Rattus norvegicus [30]): Non-Toxic | Activity (Rattus norvegicus [31]): Toxic | inhibition in vivo at 100 mg/kg (Rattus norvegicus [32]): > 99% | inhibition in vivo at 100 mg/kg (Rattus norvegicus [33]): 62.2%
